Results collected from several papers.
Each line is one published result; the experiments were not run side by side. pIC50: −log10 of the molar value.
mraY: mraY (Staphylococcus aureus, UniProt Q2FZ93)
TOP2A: DNA topoisomerase 2-alpha (TOP2A, Homo sapiens, UniProt P11388)
TNKS2: Poly [ADP-ribose] polymerase tankyrase-2 (TNKS2, Homo sapiens, UniProt Q9H2K2)
FLT3 ITD: Receptor-type tyrosine-protein kinase FLT3 (FLT3, Homo sapiens, UniProt P36888, ITD)

SMILES | target | effect on | action | method | pIC50
CCCCCCC#Cc1cncc(-c2nnc(SCc3cc([N+](=O)[O-])cc([N+](=O)[O-])c3)n2CCOC2OC(CN)C(O)C2O)c1 (stereo not drawn) | mraY | enzyme activity | inhibitor |  | 4.11
Cc1cc(C(=O)N2CC(N3CCN(C(=O)c4nccs4)CC3)C2)ccc1-c1ccc(F)c(Cl)c1 | Monoglyceride lipase (MGLL, Homo sapiens, UniProt Q99685) | enzyme activity | inhibitor | fluorescence | 8.29
Fc1ccccc1Nc1nc(-c2ccncc2)nc2c1CNCC2 | TOP2A | enzyme activity | inhibitor |  | 5.35
Cn1cc(C2=C(c3cn(CCCSC(=N)N)c4ccccc34)C(=O)NC2=O)c2ccccc21 | Mitogen-activated protein kinase kinase kinase 8 (MAP3K8, Homo sapiens, UniProt P41279) | enzyme activity | inhibitor |  | 4.96
Cc1cc(-c2ccccc2)nnc1NCCN1CCOCC1 | 5-hydroxytryptamine receptor 2B (HTR2B, Homo sapiens, UniProt P41595) | calcium signal | antagonist |  | 5.21
Cc1n[nH]c2ccc3nc(-c4ccc(C(=O)NCCN(C)C)cc4)c4c(c3c12)CCCCC4 | Receptor-type tyrosine-protein kinase FLT3 (FLT3, Homo sapiens, UniProt P36888, F691L) | enzyme activity | inhibitor |  | 6.98
CC(C)(O)c1ccc(-c2nc3cc(NC(=O)c4cnc(Oc5ccccc5)nc4)ccc3c(=O)[nH]2)cc1 | TNKS2 | enzyme activity | inhibitor |  | 8.10
CN(C)CCNC(=O)c1ccc(-c2nc3ccc4[nH]ncc4c3c3c2CCCCC3)cn1 | FLT3 ITD | enzyme activity | inhibitor |  | 6.38
CNC(=O)c1ccc(C(=O)Nc2ccc3c(=O)[nH]c(-c4ccc(C(C)(C)O)cc4)nc3c2)cc1 | TNKS2 | enzyme activity | inhibitor |  | 7.52
CN(C)CCNC(=O)c1ccc(-c2nc3ccc4[nH]ncc4c3c3c2CCCCC3)cc1 | Receptor-type tyrosine-protein kinase FLT3 (FLT3, Homo sapiens, UniProt P36888) | enzyme activity | inhibitor |  | 7.32
CN(C)c1cccc(Nc2nc(-c3ccncc3)nc3c2CNCC3)c1 | TOP2A | enzyme activity | inhibitor |  | 3.85
O=C(NC1CCCCC1)c1ccc(-c2nc3ccc4[nH]ncc4c3c3c2CCCC3)cc1 | FLT3 ITD | enzyme activity | inhibitor |  | < 6.00
CC(C)(O)c1ccc(-c2nc3cc(NC(=O)c4ccc(-c5ccccc5)nc4)ccc3c(=O)[nH]2)cc1 | TNKS2 | enzyme activity | inhibitor |  | 7.97
CN(C)CCNC(=O)c1ccc(-c2nc3ccc4[nH]ncc4c3c3c2CCC3)cc1 | FLT3 ITD | enzyme activity | inhibitor |  | 6.18
CCCCCCC#Cc1cncc(-c2nnc(SCc3cc([N+](=O)[O-])cc([N+](=O)[O-])c3)n2CCCN)c1 | mraY | enzyme activity | inhibitor |  | 4.60
